From ChEMBL document CHEMBL1127064, “A novel series of N-(1-aminoalkylidene)carboximidamides as potential hypoglycemic agents” (1993)
Calls of active or inactive are those of the source. No cut-off for these calls is given here.

Key:
Rattus norvegicus [1] = species: Rattus norvegicus; test: Effective dose to produce a 30% maximum decrease of glucose from control; type: functional
Outline: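 Rats, subcutaneous dosing at 10, 5 and 2.5 mg/kg, calculated as free base. For each rat, the maximum percent lowering of blood glucose from the control group mean at the matched time point is taken. The dose giving a 30% decrease, with its 95% CI, comes from regression of mean maximum percent decrease versus log dose (mg/kg).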

Rattus norvegicus [2] = test: Mean maximum percent lowering of glucose at a single dose of 10 mg/kg, subcutaneously using rat oral glucose tolerance test.; type: functional; conditions: route subcutaneous
Outline: (§1)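 Rats given a single 10 mg/kg sc dose, calculated as free base. Blood glucose is compared with controls at each time point by unpaired Student's t-test; a significant lowering at any point (95% confidence) counts as active. Each rat's maximum percent lowering from the matched control mean is averaged to give the mean maximum percent lowering.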

Rattus norvegicus [3] = test: Mean maximum percent lowering of glucose was determined at a single dose of 10 mg/kg, subcutaneously using rat oral glucose tolerance test; IA = inactive; type: functional, organism-based; design: dose 10 mg/kg; outline: as §1

For `CN(C)/C(=N/C(=N/c1ccccc1)N1CCOCC1)C(C)(C)C`, the ED30 (Rattus norvegicus [1]) was 9.6 mg/kg and the Lowering (Rattus norvegicus [2]) was 40%.

For `C/C(=N\C(=N\c1ccccc1)N1CCOCC1)N(Cc1ccccc1)c1ccccc1`, the Lowering (Rattus norvegicus [2]) was 17%.

In the case of `C/C(=N\C(=N\c1ccccc1)N1CCOCC1)N1CCOCC1`, the Lowering (Rattus norvegicus [2]) is reported as 24%.

For `CC(=N/C(C)C)/N=C(/Nc1ccccc1)N1CCOCC1`, the ED30 (Rattus norvegicus [1]) was 3.9 mg/kg and the Lowering (Rattus norvegicus [2]) was 42%.

`CN(C)/C=N/C(=N/c1ccccc1)N1CCOCC1` was tested, and the Lowering (Rattus norvegicus [2]) was 22%.

`CCCCN(C)/C(C)=N/C(=N/c1ccccc1)N1CCOCC1` was tested, and the ED30 (Rattus norvegicus [1]) was 7.6 mg/kg and the Lowering (Rattus norvegicus [2]) was 33%.

`C/C(=N\C(=N\c1ccccc1)N1CCOCC1)N(C)C` showed an ED30 (Rattus norvegicus [1]) of 6.7 mg/kg and a Lowering (Rattus norvegicus [2]) of 38%.

`C/N=C(\N=C(\Nc1ccccc1)N1CCCC1)C(C)C` gave a Lowering (Rattus norvegicus [2]) of 43%.

Work on `C/N=C(\N=C(\Nc1ccc(F)cc1)N1CCOCC1)C(C)C` yielded a Lowering (Rattus norvegicus [2]) of 42%.

In the case of `C/C(=N\C(=N\c1ccccc1)N1CCOCC1)N1CCN(C)CC1`, the IA (Rattus norvegicus [3]) is reported as “inactive”.

Compound `CN1CCC/C1=N\C(=N\c1ccccc1)N1CCOCC1` [LINOGLIRIDE] has an ED30 (Rattus norvegicus [1]) of 6.1 mg/kg and a Lowering (Rattus norvegicus [2]) of 34%.

In the case of `C/C(=N\C(=N\c1ccccc1)N1CCOCC1)N1CCCCC1`, the ED30 (Rattus norvegicus [1]) is reported as 5.3 mg/kg and the Lowering (Rattus norvegicus [2]) is reported as 46%.

With `CC/N=C(\N=C(\Nc1ccccc1)N1CCOCC1)C(C)C` the Lowering (Rattus norvegicus [2]) was 26%.

For `CN(C)/C(=N/C(=N/c1ccccc1)N1CCOCC1)C1CCCCC1`, the Lowering (Rattus norvegicus [2]) was 27%.

In the case of `CC(=O)N/C(C)=N/C(=N/c1ccccc1)N1CCOCC1`, the Lowering (Rattus norvegicus [2]) is reported as 22%.

`CC(=N/c1ccccc1)/N=C(/Nc1ccccc1)N1CCOCC1` was tested, and the Lowering (Rattus norvegicus [2]) was 26%.

`CN/C(=N/C(=N/c1ccccc1OC)N1CCOCC1)C(C)C` was tested, and the Lowering (Rattus norvegicus [2]) was 21%.

Compound `CC(C)/C(=N\C(=N\c1ccccc1)N1CCOCC1)N(C)C` has an ED30 (Rattus norvegicus [1]) of 4.3 mg/kg and a Lowering (Rattus norvegicus [2]) of 43%.

`C/C(=N\C(=N\c1ccccc1)N1CCOCC1)N(C)c1ccccc1` was tested, and the Lowering (Rattus norvegicus [2]) was 20%.

`CN(C)/C(CC(C)(C)C)=N/C(=N/c1ccccc1)N1CCOCC1` gave an ED30 (Rattus norvegicus [1]) of 5.9 mg/kg and a Lowering (Rattus norvegicus [2]) of 37%.

For `CN(C)/C(=N/C(=N/c1ccccc1)N1CCOCC1)c1ccccc1`, the Lowering (Rattus norvegicus [2]) was 25%.

Work on `CCC/N=C(C)\N=C(\Nc1ccccc1)N1CCOCC1` yielded an ED30 (Rattus norvegicus [1]) of 0.97 mg/kg and a Lowering (Rattus norvegicus [2]) of 56%.

`CCC(=N/C)/N=C(/Nc1ccccc1)N1CCOCC1` showed a Lowering (Rattus norvegicus [2]) of 42%.

`CC(=N/Cc1ccccc1)/N=C(/Nc1ccccc1)N1CCOCC1` showed an ED30 (Rattus norvegicus [1]) of 4.3 mg/kg and a Lowering (Rattus norvegicus [2]) of 50%.

For `CN(C)/C(Cc1ccccc1)=N/C(=N/c1ccccc1)N1CCOCC1`, the Lowering (Rattus norvegicus [2]) was 27%.

With `CCC/N=C(\N=C(\Nc1ccccc1)N1CCOCC1)C(C)C` the Lowering (Rattus norvegicus [2]) was 31%.

In the case of `CCOC(=O)C/N=C(C)\N=C(\Nc1ccccc1)N1CCOCC1`, the IA (Rattus norvegicus [3]) is reported as “inactive”.

With `CC/C(=N\C(=N\c1ccccc1)N1CCOCC1)N(C)C` the ED30 (Rattus norvegicus [1]) was 5.3 mg/kg and the Lowering (Rattus norvegicus [2]) was 43%.

`CCCCCC/C(=N\C(=N\c1ccccc1)N1CCOCC1)N(C)C` gave a Lowering (Rattus norvegicus [2]) of 31%.

Compound `CC(=N)/N=C(/Nc1ccccc1)N1CCOCC1` has a Lowering (Rattus norvegicus [2]) of 21%.

For `CC(=N/CCO)/N=C(/Nc1ccccc1)N1CCOCC1`, the Lowering (Rattus norvegicus [2]) was 15%.

Compound `CC(C)/N=C(\N=C(\Nc1ccccc1)N1CCOCC1)C(C)C` has a Lowering (Rattus norvegicus [2]) of 23%.

Compound `C/N=C(C)\N=C(\Nc1ccccc1)N1CCOCC1` has an ED30 (Rattus norvegicus [1]) of 2.6 mg/kg and a Lowering (Rattus norvegicus [2]) of 45%.

`CC(=N/C(C)(C)C)/N=C(/Nc1ccccc1)N1CCOCC1` gave an ED30 (Rattus norvegicus [1]) of 4.2 mg/kg and a Lowering (Rattus norvegicus [2]) of 45%.

Work on `C/N=C(\N=C(\Nc1ccccc1)N1CCOCC1)C(C)C` yielded an ED30 (Rattus norvegicus [1]) of 1.5 mg/kg and a Lowering (Rattus norvegicus [2]) of 52%.

Work on `CC(C)C(=N)/N=C(/Nc1ccccc1)N1CCOCC1` yielded a Lowering (Rattus norvegicus [2]) of 34%.

In the case of `CC(=N/S(C)(=O)=O)/N=C(/Nc1ccccc1)N1CCOCC1`, the IA (Rattus norvegicus [3]) is reported as “inactive”.

`CC/N=C(C)\N=C(\Nc1ccccc1)N1CCOCC1` was tested, and the ED30 (Rattus norvegicus [1]) was 4.6 mg/kg and the Lowering (Rattus norvegicus [2]) was 48%.
